Published values collected from several papers.
Compare with care: the assays were run in different laboratories.
SRC: Proto-oncogene tyrosine-protein kinase Src (SRC, Homo sapiens, UniProt P12931)
CDK9 with cyclin T1: Cyclin-dependent kinase 9, with cyclin T1 (CDK9, Homo sapiens, UniProt P50750)
PLA2G5: Phospholipase A2 group V (PLA2G5, Homo sapiens, UniProt P39877)
MDH2: Malate dehydrogenase, mitochondrial (MDH2, Sus scrofa, UniProt P00346)
CXCR4: C-X-C chemokine receptor type 4 (CXCR4, Homo sapiens, UniProt P61073)
NTRK3: NT-3 growth factor receptor (NTRK3, Homo sapiens, UniProt Q16288)
CYP2C9: Cytochrome P450 2C9 (CYP2C9, Homo sapiens, UniProt P11712)
ACVR1: Activin receptor type-1 (ACVR1, Homo sapiens, UniProt Q04771)

SMILES	target	test	setting	IC50
Cc1cnc(-c2ccc(-c3ccc(NC(=O)Nc4c(F)cc(F)cc4F)cc3F)c3c2C(=O)NC3)[nH]1	SRC	enzyme activity, inhibitor	–	0.0004 µM
C=CC(=O)Nc1ccc(N2CCC[C@@H](Nc3ncc(Cl)c(-c4c[nH]c5ccccc45)n3)C2)c(F)c1	CDK9 with cyclin T1	enzyme activity, inhibitor, FRET	–	0.436 µM
CC(=O)c1ccc(/N=N/c2cc(/C=C/C(=O)O)ccc2O)cc1	PLA2G5	enzyme activity, inhibitor, Ellman	–	42.5 µM
Nc1ccc(S(=O)(=O)Nc2ccc(-c3nc4cc(NS(=O)(=O)c5ccc(N)cc5)ccc4o3)cc2)cc1	MDH2	enzyme activity, inhibitor	–	> 62.5 µM
CCc1ccc(OCc2nnc(SCc3nc(C)no3)n2Cc2ccccc2)cc1	CXCR4	β-arrestin recruitment	–	50 µM
O=S(=O)(Nc1ccc(-c2nc3cc(NS(=O)(=O)c4ccc(C(F)(F)F)cc4)ccc3o2)cc1)c1ccc(C(F)(F)F)cc1	MDH2	enzyme activity, inhibitor	–	> 62.5 µM
CC1=C(/C=C/C(C)=C/C=C/C(C)=C/C(=O)O)C(C)(C)CCC1	Prothrombin (Rattus norvegicus, UniProt P18292)	enzyme activity, inhibitor	–	163 µM
COc1ccc2c(Oc3ccc4c(C(=O)Nc5ccccc5N)cccc4c3)ccnc2c1	SRC	enzyme activity, inhibitor	–	> 0.5 µM
COc1ccc(S(=O)(=O)Nc2ccc3oc(-c4ccc(NC(=O)c5ccc(Cl)s5)cc4)nc3c2)cc1	MDH2	enzyme activity, inhibitor	–	> 62.5 µM
CCS(=O)(=O)c1ncc(N(Cc2ccccc2)Cc2ccco2)c(C(=O)Nc2ccc(C)cc2)n1	CXCR4	β-arrestin recruitment, antagonist	–	25 µM
COc1c(Br)cccc1C(=O)Nc1ccc(Sc2nc3ccccc3s2)cc1	MDH2	enzyme activity, inhibitor	–	> 62.5 µM
CCn1ncc2c1-c1cnc(N)c(c1)O[C@H](C)c1cc(F)ccc1-c1nn(C)nc1C2	NTRK3	enzyme activity, inhibitor, radiometric	–	0.154 µM
Cc1n[nH]c2nncnc12	deoD (Escherichia coli, UniProt P0ABP8)	enzyme activity, inhibitor	pH 7	~700 µM
CCOC(=O)C1CCN(C(=O)c2ccc(N(CC)Cc3cnc4nc(N)nc(N)c4n3)cc2)CC1	CYP2C9	enzyme activity, inhibitor, luciferase	–	8.51 µM
CCc1ccc(NC(=O)c2nc(S(C)(=O)=O)ncc2N(Cc2ccccc2)Cc2ccco2)cc1	CXCR4	β-arrestin recruitment, antagonist	–	13 µM
O=C(O)c1cccc(SCc2cccc(Nc3ncc4c(-c5ccc(N6CCOCC6)cc5)[nH]nc4n3)c2)c1	Cyclin-dependent kinase 1, with cyclin B (CDK1, Homo sapiens, UniProt P06493)	enzyme activity, inhibitor	–	> 200 µM
O=S(=O)(Nc1ccc(-c2nc3cc(NS(=O)(=O)c4ccccc4Cl)ccc3o2)cc1)c1ccccc1Cl	MDH2	enzyme activity, inhibitor	–	> 62.5 µM
NCc1ccc(Nc2ncc(F)c(Nc3ccccc3)n2)cc1	ACVR1	enzyme activity, inhibitor	lysate	> 10 µM
Nc1ncnc2c1c(Cc1cccc3ccccc13)nn2CC1CCNCC1	SRC	enzyme activity, inhibitor	–	> 20 µM
O=C(O)c1cc(O)c(O)c(O)c1	PLA2G5	enzyme activity, inhibitor, Ellman	–	9.79 µM
O=C(Nc1ccn(Cc2ccc(O)cc2C(F)(F)F)n1)c1c(F)cccc1F	Voltage-dependent T-type calcium channel subunit alpha-1H (CACNA1H, Homo sapiens, UniProt O95180)	ion current, inhibitor	–	> 10 µM

SMILES	target	test	setting	IC50
Cc1ccc(S(=O)(=O)Nc2ccc(-c3nc4cc(NS(=O)(=O)c5ccc(C)cc5)ccc4o3)cc2)cc1	MDH2	enzyme activity, inhibitor	–	> 62.5 µM
O=C(O)/C=C\C(=O)Nc1ccc(S(=O)(=O)Nc2ncccn2)cc1	Dipeptidyl peptidase 4 (DPP4, Homo sapiens, UniProt P27487)	enzyme activity, inhibitor, fluorescence	–	54.6 µM
C/C(=C\C(=O)OCCCCCCCCC(=O)O)C[C@@H]1OC[C@H](C[C@@H]2O[C@H]2[C@@H](C)[C@H](C)O)[C@@H](O)[C@H]1O	CXCR4	calcium signal, antagonist	–	> 100 µM
CC(=O)c1ccc(N=Nc2c(C(=O)O)cc(O)c(O)c2O)cc1	PLA2G5	enzyme activity, inhibitor, Ellman	–	7.15 µM
COc1ccc(-c2nn3c(C)nnc3s2)cc1	DNA dC->dU-editing enzyme APOBEC-3A (Homo sapiens, UniProt P31941)	enzyme activity, inhibitor	–	> 100 µM
COc1ccc(S(=O)(=O)Nc2ccc3oc(-c4ccc(NC(=O)C5CCN(C(C)=O)CC5)cc4)nc3c2)cc1	MDH2	enzyme activity, inhibitor	–	> 62.5 µM
CCN(CC)CCOCCN(Cc1ccccc1)Cc1nc(Cc2ccccc2)no1	CXCR4	β-arrestin recruitment	–	398 µM
O=c1cc(-c2ccccc2)oc2c1ccc1ccccc12	CDK9 with cyclin T1	enzyme activity, inhibitor, ADP detection	–	> 100 µM
CCN1CCN(Cc2ccc(NC(=O)c3ccc(C)c(NC(=O)c4cncc(I)c4)c3)cc2C(F)(F)F)CC1	Ephrin type-A receptor 2 (EPHA2, Homo sapiens, UniProt P29317)	enzyme activity, inhibitor, ADP detection	–	0.578 µM
O=C(O)/C=C/c1ccc(O)c(O)c1	PLA2G5	enzyme activity, inhibitor, Ellman	–	26.8 µM
O=S(=O)(Nc1ccc(-c2nc3cc(NS(=O)(=O)c4ccc(Cl)s4)ccc3o2)cc1)c1ccc(Cl)c(C(F)(F)F)c1	MDH2	enzyme activity, inhibitor	–	> 62.5 µM
O=c1cc(-c2ccc3c(c2)OCO3)oc2c1ccc1occc12	CDK9 with cyclin T1	enzyme activity, inhibitor, ADP detection	–	31.4 µM
C[C@@H](N)COc1ccc(-c2cnc3ccc(N[C@H](C)c4cccc(F)c4)nn23)cc1	NTRK3	enzyme activity, inhibitor	–	0.0042 µM
CNC(=O)c1cc2c(Oc3ccc(NC(=O)C4(C(=O)Nc5ccc(F)cc5)CC4)cc3)ccnc2cc1OC	NTRK3	enzyme activity, inhibitor, radiometric	–	0.01 µM
CC(C)(C)n1nc(-c2ccc3nc(OC4CC4)ccc3c2)c(C(N)=O)c1N	ACVR1	cell-free assay	–	> 10 µM
O=P([O-])(O)C(O)(C[n+]1cccc(-c2ccccc2)c1)P(=O)(O)O (stereo not drawn)	Geranylgeranyl pyrophosphate synthase (GGPS1, Homo sapiens, UniProt O95749)	enzyme activity, inhibitor	–	15.8 µM
COC(=O)C1CCN(C(=O)c2ccc(N(Cc3ccccc3)Cc3cnc4nc(N)nc(N)c4n3)cc2)CC1	CYP2C9	enzyme activity, inhibitor, luciferase	–	0.316 µM
N=C(N)NCCCC[C@@H]1NC(=O)CCSSC[C@@H](C(N)=O)NC(=O)[C@@H]2CCCN2C(=O)[C@H](Cc2c[nH]c3ccccc23)NC(=O)[C@H](CC(=O)O)NC(=O)CNC1=O	CXCR4	β-arrestin recruitment, antagonist	–	> 30 µM
CC(C)(C)n1nc(-c2cnc3cc(OC4CC4)ccc3c2)c(C(N)=O)c1N	ACVR1	cell-free assay	–	> 10 µM
Cc1cccc(C)c1NC(=O)c1nc(S(C)(=O)=O)ncc1N(Cc1ccccc1)Cc1ccco1	CXCR4	β-arrestin recruitment, antagonist	–	316 µM
CN1CCN(c2ccc(Nc3ncc4cc(C#N)c(=O)n(C5CCCC5)c4n3)cc2)CC1	Cyclin-dependent kinase 1, with cyclin A (CDK1, Homo sapiens, UniProt P06493)	enzyme activity, inhibitor	–	7.41 µM
